# Compounds with a hit are over-represented: about 2.6% of the library has one in this group of screens.
# procasp7 counter = counter-screen for procaspase-3 activators: activators of human procaspase-7; P55210; recombinant procaspase-7, Ac-DEVD-pNA absorbance 405 nm; D23A/D198A/D206A triple mutant, cannot self-cleave; scale: DMSO 0, 5 µM enzyme 100; activation, % at 8.5 µM; 330,000 tested, 0.093% active; AID 463210;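 active = percent activation above the screen-wide mean plus 3 SD, cut at about 25% in these data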
# Target sequence (P55210 whole entry D23A/D198A/D206A): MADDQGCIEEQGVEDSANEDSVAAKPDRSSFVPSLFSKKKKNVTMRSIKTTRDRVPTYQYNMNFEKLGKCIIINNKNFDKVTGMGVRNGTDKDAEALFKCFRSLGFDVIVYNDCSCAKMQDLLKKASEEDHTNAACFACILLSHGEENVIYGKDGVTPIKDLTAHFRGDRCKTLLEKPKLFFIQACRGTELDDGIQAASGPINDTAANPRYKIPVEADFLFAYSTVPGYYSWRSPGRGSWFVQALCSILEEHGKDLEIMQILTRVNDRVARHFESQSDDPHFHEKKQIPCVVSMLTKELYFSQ
#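 Material: Procaspase-7 triple mutant (PC-7 D3A) | Quantity: 2 µM procaspase-7 mutant as dispensed | Reagent: DEVD-pNA substrate | Times: 1 h preincubation, 2 h reaction | Technique: 405 nm absorbance of p-nitroaniline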
# AHR act = activates the human aryl hydrocarbon receptor. P35869. AHR-responsive luciferase reporter cells, luminescence. activation, % at 5 µM. 320,000 tested, 2.5% active; in the data active = activation above about 47%;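 note: 0% = vehicle wells and 100% = reference agonist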
# procasp3 activ = procaspase-3 (human) activation. recombinant procaspase-3 D3A, Ac-DEVD-pNA absorbance 405 nm. activation, % at 8.5 µM. 330,000 tested, 0.11% active. AID 463141;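 active = activation above the mean of all tested compounds plus 3 SD, cut at about 21% in these data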;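 note: 0% = DMSO alone and 100% = DMSO wells spiked with extra 5 µM PC-3 D3A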
# Target sequence (P42574 whole entry D9A/D28A/D175A): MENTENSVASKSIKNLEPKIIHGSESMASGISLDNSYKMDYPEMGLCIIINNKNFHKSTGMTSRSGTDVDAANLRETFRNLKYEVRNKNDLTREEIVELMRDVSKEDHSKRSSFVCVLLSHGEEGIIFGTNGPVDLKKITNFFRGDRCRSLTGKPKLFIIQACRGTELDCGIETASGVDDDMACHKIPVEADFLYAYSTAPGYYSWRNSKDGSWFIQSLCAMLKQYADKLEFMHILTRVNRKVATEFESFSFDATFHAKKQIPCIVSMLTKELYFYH
#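 Test system: Procaspase-3 D3A mutant, all three cleavage aspartates alanine | Dosing: Single dose, 8.5 µM nominal compound, 0.8% DMSO | Schedule: 1 h preincubation, 2 h reaction | Technique: 405 nm absorbance of p-nitroaniline, reads at 0 and 120 min | Repeats: One well per compound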
# PolyA inh = inhibitors of polyadenylation in S. cerevisiae; AID 1875; activity score, % at 12 µM; 300,000 tested, 0.02% active; S. cerevisiae SKY197-pL101 polyadenylation reporter, beta-gal luminescence; efflux-impaired pdr1/pdr3 knockout yeast; score 100 = 6 SD above DMSO;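 active = lowest replicate activity score at least 50, where 100 means six control SD above control mean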;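 note: yeast exposed to compound for 9 h at 30 °C; higher score means more reporter readthrough which indicates perturbed polyadenylation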
# Active calls of the source: *; · = no result given.
SMILES,procasp7 counter,AHR act,procasp3 activ,PolyA inh
Clc1ccc(N2COC3c4cccc5cccc(c45)C32)cc1 (stereo not drawn),8.3,60.1*,6.0,-25.6
CC(Sc1nnc(C2CC2)n1C1CC1)C(=O)N(C)Cc1cccc(F)c1 (stereo not drawn),-5.7,0.1,7.6,·
CN(CC(=O)Nc1ccc(Cl)c(C(F)(F)F)c1)C(=O)C1CSC2(C)CCC(=O)N12 (stereo not drawn),2.3,-1.6,4.4,-1.3
C/C(=N\Nc1nnc2c3ccccc3n(C)c2n1)c1ccc(C)o1,7.5,88.1*,4.0,-19.7
Oc1sc(C=Nc2ccccc2)c2ccccc12,-29.1,49.9*,-18.8,-28.7
COc1ccc(-c2csc(-c3cc4ccccc4oc3=N)n2)cc1,-26.6,49.9*,-13.3,1.2
NCCSc1c(-c2ccc(Cl)cc2)[nH]c2ccccc12,-9.4,48.0*,-4.4,-4.0
COc1ccccc1C(=O)N/N=C/c1cnc2ccccc2n1,-3.1,38.8,1.4,-2.3
Cc1cccc(-n2c(=S)[nH]c3c(oc4ccccc43)c2=O)c1,-12.3,62.3*,-7.3,-4.8
CSc1ccccc1NC(=O)c1ccc([N+](=O)[O-])cc1,5.8,-5.6,-5.0,2.9
Cc1[nH]c2ccccc2c1-c1csc(NC(=O)CN2CCOCC2)n1,-16.6,70.5*,-8.7,2.8
Cc1ccccc1NS(=O)(=O)c1ccc(C(=O)NN2CCCCC2)cc1,3.2,-0.8,5.4,-9.3
Clc1nc2c(-c3ccccc3)nnn2c2ccccc12,-4.1,52.5*,-13.8,16.7
Cc1cc(C)nc(NC(=O)c2cnc3sccn3c2=O)n1,2.5,70.4*,0.3,12.3
c1ccc(-c2nc(-c3ccccn3)nc(-c3ccccn3)n2)nc1,-10.7,9.9,-2.5,9.6
Cn1c(=O)n(CCc2ccccc2)c(=O)c2c1nc1n2CCN1Cc1ccco1,3.1,66.4*,2.2,-19.5
Cc1cc2c(C)ccc(C)c2nc1SCC(=O)c1cccs1,-3.5,58.4*,-7.7,-12.1
O=C(Nc1nc2ccccc2[nH]1)Nc1ccccc1F,-0.8,48.4*,4.7,-11.3
Cc1cc(O)ccc1N/C=C(\C#N)c1nc2ccccc2o1,3.2,54.4*,-2.6,13.1
Cn1ccnc1SCC(=O)c1c(N)n(C)c(=O)n(C)c1=O,-5.7,14.7,3.2,·
O=C(CN1C(=O)C2CC=CCC2C1=O)NCC(=O)Nc1ccc(F)c(F)c1 (stereo not drawn),15.1,0.9,-4.2,5.3
CCc1nc(SCC(=O)c2cccc([N+](=O)[O-])c2)n[nH]1,-7.2,3.8,1.4,-6.2
c1ccc(-c2nnc(-c3ccccn3)s2)nc1,-15.2,65.0*,-5.6,3.3
O=C(Nc1ccccc1O)c1ccc(Cl)cc1,14.6,66.4*,-3.2,9.4
CC(C)=CCC[C@](C)(O[C@@H]1O[C@H](CO[C@@H]2OC[C@@H](O)[C@H](O)[C@H]2O)[C@@H](O)[C@H](O)[C@H]1O)C1CC[C@]2(C)C1[C@H](O)CC1[C@@]3(C)CC[C@H](O[C@@H]4O[C@H](CO)[C@@H](O)[C@H](O)[C@H]4O)C(C)(C)C3CC[C@]12C (stereo partly drawn),6.8,1.6,-2.5,·
SMILES,procasp7 counter,AHR act,procasp3 activ,PolyA inh
Cc1ccc(NCCC(=O)c2cccs2)cc1,-9.3,4.2,-12.2,4.9
c1ccc2c(c1)CCc1c(-c3ccncc3)n[nH]c1-2,5.5,44.0,-9.1,·
COC(=O)N/N=C/c1ccccc1,8.0,5.0,4.3,3.9
O=[N+]([O-])c1ccc(Cl)c(S(=O)(=O)Nc2cccc(S(=O)(=O)NC3=NCCC3)c2)c1,-21.7,52.3*,-8.4,·
CSCC[C@H](NC(=O)Nc1ccc(Oc2ccccc2)cc1)C(=O)O,2.5,1.0,4.8,14.7
Cc1sc(NC(=O)Cc2ccc3c(c2)OCO3)nc1-c1ccc2c(c1)CCN2C(=O)c1cccc(F)c1,7.3,73.0*,1.4,10.3
Cc1ccc(-c2nc(NCCN3CCOCC3)c3ccccc3n2)cc1,6.6,65.5*,2.8,2.5
Cc1ccc2nc(-c3ccc(NC(=S)NC(=O)CC(C)C)cc3)sc2c1,7.2,8.0,7.0,15.2
CSc1ccc(/C=C/c2cc(=O)c3ccccc3[nH]2)cc1,3.1,56.0*,-4.8,9.4
COc1ccc(/C=N/Nc2ccc([N+](=O)[O-])cc2)cc1Cn1cc([N+](=O)[O-])cn1,-5.0,69.4*,1.5,-36.7
CSc1nc(C)[nH]c(=O)c1C#N,3.2,3.7,-9.9,5.8
COc1ccc(C(=O)Nc2nc(N)n(-c3ccccc3)n2)cc1OC,0.2,3.0,6.7,7.4
O=C1CC(c2ccccc2)CN1C(=O)c1cncc(Br)c1 (stereo not drawn),-5.2,-0.2,5.0,6.0
Cc1nc2cc(N3CCCCC3)c(NC(=O)c3cccnc3)cc2c(=O)n1Cc1ccccc1,6.4,49.5*,2.2,-10.0
O=C(CSc1nc2ccccc2[nH]1)Nc1ccccc1F,-1.1,2.3,7.8,-11.1
Cc1nc2nc(SCC(=O)c3cccc([N+](=O)[O-])c3)[nH]c2cc1Br,0.1,56.8*,-12.2,-4.0
COc1ccccc1/C=C/c1nc(C#N)c(N(C)C)o1,-0.7,39.6,6.9,-31.3
COc1cccc(/C=N/Nc2nnc3c(n2)[nH]c2ccccc23)c1OC,4.5,27.6,-7.2,9.0
COc1ccc2c(c1)C1=NN(/C(C)=C/C(C)=O)C(c3cccc(F)c3)C1CC2 (stereo not drawn),-41.5,97.1*,-17.8,-16.0
CC(C)C(=O)Nc1cccc(NC(=O)c2cccc([N+](=O)[O-])c2)c1,2.0,6.7,-0.5,13.4
COc1ccc(OC)c(N/C(N)=N/c2nc(C)cc(C)n2)c1,7.0,66.3*,1.3,27.6
COc1ccc(-c2cc(-c3ccc(Cl)cc3)n[nH]2)c(O)c1,9.2,6.6,9.1,-11.1
N#CCSc1ccsc1C(=O)Nc1ccc(F)cc1,-1.7,49.9*,-0.7,1.3
O=S(=O)(NCc1csc(-c2cccnc2)n1)c1cccs1,-14.3,19.5,-4.2,-11.7
CCOc1ccccc1NC(=O)N1CCC(c2nc3ccccc3[nH]2)CC1,-0.4,2.6,-3.2,1.4
SMILES,procasp7 counter,AHR act,procasp3 activ,PolyA inh
CN(C)S(=O)(=O)Oc1cc(Cl)ccc1C(=O)Nc1ccc(F)cc1F,2.6,74.0*,-2.8,-17.0
O=c1oc2ccccc2cc1-c1nc2c(s1)CCc1ccccc1-2,-46.7,71.2*,-26.2,-9.6
COCc1c(C#N)c(NCc2cc(OC)c(OC)c(OC)c2)nc(C)c1[N+](=O)[O-],-5.5,1.3,1.1,-0.9
Clc1ccc(-c2cn3ccccc3n2)cc1,6.3,25.5,0.9,-22.2
O=c1[nH]c(Nc2nc3ccccc3o2)nc2c1CCCC2,6.0,54.9*,-3.1,-19.0
Cc1cnc(=O)[nH]c1SCc1ccc([N+](=O)[O-])cc1,-3.6,1.8,0.6,20.5
c1ccc(OCc2nn3c(-c4n[nH]c5c4CCC5)nnc3s2)cc1,1.4,67.7*,2.6,16.9
O=C(Nc1cccc(F)c1)c1ccc2c(c1)OCO2,-12.3,56.2*,0.7,-15.6
